Data: ChEMBL document CHEMBL1138194, “Spatial conformation and topography of the tyrosine aromatic ring in substrate recognition by protein tyrosine kinases” (J Med Chem, 2006)

How the values were obtained:
[1] = test system: CC(C)[C@H](NC(=O)[C@H](CCC(=O)O)NC(=O)[C@H](CCC(=O)O)NC(=O)[C@@H]1Cc2cc(O)ccc2CN1C(=O)[C@H](CCC(=O)O)NC(=O)[C@H](CC(=O)O)NC(=O)[C@H](CC(=O)O)NC(=O)[C@@H](N)CCC(=O)O)C(=O)O; assay: (§1) Affinity towards tyrosine kinase Syk
How it was run: (§2)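 Syk purified from rat spleen (1 unit = 1 pmol phosphate/min to polyGlu4Tyr at 0.1 mg/mL). Kinetic assays at 30 °C in 50 mM Tris/HCl pH 7.5, 5 mM MnCl2, 20 µM [γ33P]ATP, 10 units enzyme, varied peptide substrate. Stopped with 1 N HCl, heated to hydrolyse ATP, Pi removed as phosphomolybdic complex; aqueous phosphopeptide counted by scintillation; Km derived.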

[2] = test system: CC(C)[C@H](NC(=O)[C@H](CCC(=O)O)NC(=O)[C@H](CCC(=O)O)NC(=O)[C@@]1(NC(=O)[C@H](CCC(=O)O)NC(=O)[C@H](CC(=O)O)NC(=O)[C@H](CC(=O)O)NC(=O)[C@@H](N)CCC(=O)O)Cc2ccc(O)cc2C1)C(=O)O; assay: as §1; how it was run: as §2
[3] = test system: CC(C)[C@H](NC(=O)[C@H](CCC(=O)O)NC(=O)[C@H](CCC(=O)O)NC(=O)[C@](C)(Cc1ccc(O)cc1)NC(=O)[C@H](CCC(=O)O)NC(=O)[C@H](CC(=O)O)NC(=O)[C@H](CC(=O)O)NC(=O)[C@@H](N)CCC(=O)O)C(=O)O; assay: as §1; how it was run: as §2
[4] = test system: CC(C)[C@H](NC(=O)[C@H](CCC(=O)O)NC(=O)[C@H](CCC(=O)O)NC(=O)[C@]1(NC(=O)[C@H](CCC(=O)O)NC(=O)[C@H](CC(=O)O)NC(=O)[C@H](CC(=O)O)NC(=O)[C@@H](N)CCC(=O)O)Cc2ccc(O)cc2C1)C(=O)O; assay: as §1; how it was run: as §2
[5] = test system: CC(C)[C@H](NC(=O)[C@H](CCC(=O)O)NC(=O)[C@H](CCC(=O)O)NC(=O)[C@@]1(NC(=O)[C@H](CCC(=O)O)NC(=O)[C@H](CC(=O)O)NC(=O)[C@H](CC(=O)O)NC(=O)[C@@H](N)CCC(=O)O)CCc2cc(O)ccc2C1)C(=O)O; assay: as §1; how it was run: as §2
[6] = test system: CC(C)[C@H](NC(=O)[C@H](CCC(=O)O)NC(=O)[C@H](CCC(=O)O)NC(=O)[C@@H](NC(=O)[C@H](CCC(=O)O)NC(=O)[C@H](CC(=O)O)NC(=O)[C@H](CC(=O)O)NC(=O)[C@@H](N)CCC(=O)O)[C@@H](C)c1ccc(O)cc1)C(=O)O; assay: as §1; how it was run: as §2
[7] = test system: CC(C)[C@H](NC(=O)[C@H](CCC(=O)O)NC(=O)[C@H](CCC(=O)O)NC(=O)[C@H](NC(=O)[C@H](CCC(=O)O)NC(=O)[C@H](CC(=O)O)NC(=O)[C@H](CC(=O)O)NC(=O)[C@@H](N)CCC(=O)O)[C@@H](C)c1ccc(O)cc1)C(=O)O; assay: as §1; how it was run: as §2
[8] = test system: CC(C)[C@H](NC(=O)[C@H](CCC(=O)O)NC(=O)[C@H](CCC(=O)O)NC(=O)[C@H](Cc1cccc(O)c1)NC(=O)[C@H](CCC(=O)O)NC(=O)[C@H](CC(=O)O)NC(=O)[C@H](CC(=O)O)NC(=O)[C@@H](N)CCC(=O)O)C(=O)O; assay: as §1; how it was run: as §2
[9] = test system: CC(C)[C@H](NC(=O)[C@H](CCC(=O)O)NC(=O)[C@H](CCC(=O)O)NC(=O)[C@H](Cc1ccc(O)cc1)NC(=O)[C@H](CCC(=O)O)NC(=O)[C@H](CC(=O)O)NC(=O)[C@H](CC(=O)O)NC(=O)[C@@H](N)CCC(=O)O)C(=O)O; assay: as §1; how it was run: as §2
[10] = test system: CC(C)[C@H](NC(=O)[C@H](CCC(=O)O)NC(=O)[C@H](CCC(=O)O)NC(=O)[C@]1(NC(=O)[C@H](CCC(=O)O)NC(=O)[C@H](CC(=O)O)NC(=O)[C@H](CC(=O)O)NC(=O)[C@@H](N)CCC(=O)O)CCc2cc(O)ccc2C1)C(=O)O; assay: as §1; how it was run: as §2
[11] = test system: CC(C)[C@H](NC(=O)[C@H](CCC(=O)O)NC(=O)[C@H](CCC(=O)O)NC(=O)[C@H]1Cc2cc(O)ccc2CN1C(=O)[C@H](CCC(=O)O)NC(=O)[C@H](CC(=O)O)NC(=O)[C@H](CC(=O)O)NC(=O)[C@@H](N)CCC(=O)O)C(=O)O; assay: as §1; how it was run: as §2

Tyrosine-protein kinase SYK (Homo sapiens) (from UniProt P43405)
Km [1]: 124 µM
Km [2]: 146 µM
Km [3]: 87.7 µM
Km [4]: 17.3 µM
Km [5]: 3.6 µM
Km [6]: 6.5 µM
Km [7]: 63.2 µM
Km [8]: 5.5 µM
Km [9]: 3.6 µM
Km [10]: 98 µM
Km [11]: 136 µM
